Measurements: ChEMBL document CHEMBL2062453, “Lead optimization through VLAK protocol: new annelated pyrrolo-pyrimidine derivatives as antitumor agents” (2012)

Assays:
Type in all cases: functional
PC-3 = experiment: Cytotoxicity against human PC3 cells after 48 hrs by SRB assay; settings: PC-3, 48 h
Summary of the method: (§1)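 Five-dose screen, 10-fold or ½-log dilutions, compound stock in DMSO. Cells were in RPMI 1640 with 5% FBS and 2 mM glutamine at 5000–40,000 cells/well, preincubated 24 h, 37 °C, 5% CO₂, with a time-zero plate TCA-fixed. After 48 h drug exposure, cells were TCA-fixed and stained with 0.4% SRB, read at 515 nm. GI50, TGI and LC50 were derived from time-zero, control and test absorbances.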

UO-31 = experiment: Cytotoxicity against human UO31 cells after 48 hrs by SRB assay; settings: UO-31, 48 h
Summary of the method: (§2)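 NCI 60-panel five-dose screen. Cells in RPMI 1640 with 5% FBS and 2 mM glutamine, plated at 5000–40,000 cells/well and preincubated 24 h at 37 °C under 5% CO2. Five 10-fold or half-log dilutions were added from a DMSO stock for 48 h. Cells were TCA-fixed (SR settled cells: 16% final), SRB-stained and read at 515 nm. GI50 was taken where (Ti−Tz)/(C−Tz)×100 = 50.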

NCI-H322M = experiment: Cytotoxicity against human NCI-H322M cells after 48 hrs by SRB assay; summary of the method: as §1
HCT-116 = experiment: Cytotoxicity against human HCT116 cells after 48 hrs by SRB assay; settings: HCT-116, 48 h
Summary of the method: (§3)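 NCI 60-cell five-dose screen. Cells grown in RPMI 1640 with 5% FBS and 2 mM glutamine, plated at 5000–40,000 cells/well, and preincubated 24 h at 37 °C in 5% CO2. Time-zero plates fixed with TCA. Five serial dilutions of DMSO stock added, then 48 h exposure. TCA fixation, 0.4% SRB staining, absorbance read at 515 nm. GI50 from [(Ti−Tz)/(C−Tz)]×100 = 50.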

OVCAR-3 = experiment: Cytotoxicity against human OVCAR3 cells after 48 hrs by SRB assay; settings: OVCAR-3, 48 h; summary of the method: as §1
BT-549 = experiment: Cytotoxicity against human BT549 cells after 48 hrs by SRB assay; settings: BT-549, 48 h; summary of the method: as §3
Malme-3M = experiment: Cytotoxicity against human MALME-3M cells after 48 hrs by SRB assay; summary of the method: as §3
MDA-MB-435 = experiment: Cytotoxicity against human MDA-MB-435 cells after 48 hrs by SRB assay; settings: MDA-MB-435, 48 h; summary of the method: as §3
786-0 = experiment: Cytotoxicity against human 786-0 cells after 48 hrs by SRB assay; settings: 786-0, 48 h; summary of the method: as §3
HCC 2998 = experiment: Cytotoxicity against human HCC2998 cells after 48 hrs by SRB assay; settings: HCC 2998, 48 h; summary of the method: as §3
NCI-H23 = experiment: Cytotoxicity against human NCI-H23 cells after 48 hrs by SRB assay; settings: NCI-H23, 48 h; summary of the method: as §1
A549 = experiment: Cytotoxicity against human A549 cells after 48 hrs by SRB assay; settings: A549, 48 h; summary of the method: as §3
RPMI-8226 = experiment: Cytotoxicity against human RPMI8226 cells after 48 hrs by SRB assay; settings: RPMI-8226, 48 h; summary of the method: as §1
ACHN = experiment: Cytotoxicity against human ACHN cells after 48 hrs by SRB assay; summary of the method: as §3
SK-MEL-5 = experiment: Cytotoxicity against human SK-MEL-5 cells after 48 hrs by SRB assay; settings: SK-MEL-5, 48 h; summary of the method: as §1
SF-268 = experiment: Cytotoxicity against human SF268 cells after 48 hrs by SRB assay; settings: SF-268, 48 h; summary of the method: as §1
MDA-MB-231 = experiment: Cytotoxicity against human MDA-MB-231 cells after 48 hrs by SRB assay; settings: MDA-MB-231, 48 h; summary of the method: as §3
U-251 = experiment: Cytotoxicity against human U251 cells after 48 hrs by SRB assay; settings: U-251, 48 h; summary of the method: as §2
HOP-92 = experiment: Cytotoxicity against human HOP92 cells after 48 hrs by SRB assay; settings: HOP-92, 48 h
Summary of the method: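 NCI 60-line five-dose screen. Cells are grown in RPMI 1640 with 5% FBS and 2 mM glutamine, plated at 5000–40,000 cells/well, and preincubated 24 h at 37 °C in 5% CO2. Compound is dissolved in DMSO and given at five concentrations (10-fold or ½-log dilutions) for 48 h. Cells are TCA-fixed (HL-60(TB), suspension: 16% final; HOP92, adherent: 10% final), SRB-stained and read at 515 nm. GI50 comes from [(Ti−Tz)/(C−Tz)]×100 = 50.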

SF-539 = experiment: Cytotoxicity against human SF539 cells after 48 hrs by SRB assay; settings: SF-539, 48 h; summary of the method: as §1
T47D = experiment: Cytotoxicity against human T47D cells after 48 hrs by SRB assay; summary of the method: as §2
SNB-19 = experiment: Cytotoxicity against human SNB19 cells after 48 hrs by SRB assay; settings: SNB-19, 48 h; summary of the method: as §1
SW-620 = experiment: Cytotoxicity against human SW620 cells after 48 hrs by SRB assay; settings: SW-620, 48 h; summary of the method: as §2
KM12 = experiment: Cytotoxicity against human KM12 cells after 48 hrs by SRB assay; settings: KM12, 48 h; summary of the method: as §3
OVCAR-8 = experiment: Cytotoxicity against human OVCAR8 cells after 48 hrs by SRB assay; settings: OVCAR-8, 48 h; summary of the method: as §1

In the case of `CSC1=Nc2c(c(C)c(-c3ccccc3)n2CCCN2CCCCC2)C2=NC(=O)CC(C)N12` (stereo not drawn), the GI50 (PC-3) is reported as 1.38 µM, the LC50 (PC-3) is reported as 9.12 µM and the TGI (PC-3; read-out: pTGI (converted)) is reported as 3.55 µM. It also gave a GI50 (UO-31) of 5.01 µM, an LC50 (UO-31) of 75.9 µM and a TGI (UO-31; read-out: pTGI (converted)) of 24 µM. For the same molecule, the GI50 (NCI-H322M) was 6.17 µM, the LC50 (NCI-H322M) was > 100 µM and the TGI (NCI-H322M; read-out: pTGI (converted)) was 89.1 µM. The GI50 (HCT-116) was 2.4 µM, the LC50 (HCT-116) was > 100 µM and the TGI (HCT-116; read-out: pTGI (converted)) was > 100 µM. For the same molecule, the GI50 (OVCAR-3) was 2.4 µM, the LC50 (OVCAR-3) was 53.7 µM and the TGI (OVCAR-3; read-out: pTGI (converted)) was 8.51 µM. For the same molecule, the GI50 (BT-549) was 2.63 µM, the LC50 (BT-549) was 85.1 µM and the TGI (BT-549; read-out: pTGI (converted)) was 9.55 µM. For the same molecule, the GI50 (Malme-3M) was 2.34 µM, the LC50 (Malme-3M) was 53.7 µM and the TGI (Malme-3M; read-out: pTGI (converted)) was 7.24 µM. It also gave a GI50 (MDA-MB-435) of 2.88 µM, an LC50 (MDA-MB-435) of 58.9 µM and a TGI (MDA-MB-435; read-out: pTGI (converted)) of 10.5 µM. The GI50 (786-0) was 3.55 µM, the LC50 (786-0) was > 100 µM and the TGI (786-0; read-out: pTGI (converted)) was 47.9 µM. The GI50 (HCC 2998) was 3.24 µM, the LC50 (HCC 2998) was 61.7 µM and the TGI (HCC 2998; read-out: pTGI (converted)) was 16.2 µM. For the same molecule, the GI50 (NCI-H23) was 2.95 µM, the LC50 (NCI-H23) was > 100 µM and the TGI (NCI-H23; read-out: pTGI (converted)) was > 100 µM. The GI50 (A549) was 2.95 µM, the LC50 (A549) was 79.4 µM and the TGI (A549; read-out: pTGI (converted)) was 10.7 µM. The GI50 (RPMI-8226) was 0.166 µM, the LC50 (RPMI-8226) was 4.27 µM and the TGI (RPMI-8226; read-out: pTGI (converted)) was 1.2 µM. The GI50 (ACHN) was 3.02 µM, the CC50 (ACHN; read-out: pLC50 (the source's name) (converted)) was > 100 µM and the TGI (ACHN; read-out: pTGI (converted)) was 22.4 µM. It also gave a GI50 (SK-MEL-5) of 2 µM, an LC50 (SK-MEL-5) of 14.8 µM and a TGI (SK-MEL-5; read-out: pTGI (converted)) of 4.9 µM. It also gave a GI50 (SF-268) of 3.39 µM, an LC50 (SF-268) of 45.7 µM and a TGI (SF-268; read-out: pTGI (converted)) of 14.1 µM. For the same molecule, the GI50 (MDA-MB-231) was 1.82 µM, the LC50 (MDA-MB-231) was > 100 µM and the TGI (MDA-MB-231; read-out: pTGI (converted)) was 9.55 µM. For the same molecule, the GI50 (U-251) was 2.45 µM, the LC50 (U-251) was 33.9 µM and the TGI (U-251; read-out: pTGI (converted)) was 11.2 µM. The LC50 (HOP-92) was > 100 µM, the GI50 (SF-539) was 6.46 µM and the LC50 (SF-539) was > 100 µM. The TGI (SF-539; read-out: pTGI (converted)) was 87.1 µM, the GI50 (T47D) was 2 µM and the LC50 (T47D) was > 100 µM. For the same molecule, the TGI (T47D; read-out: pTGI (converted)) was 7.59 µM, the GI50 (SNB-19) was 2.95 µM and the LC50 (SNB-19) was > 100 µM. The TGI (SNB-19; read-out: pTGI (converted)) was > 100 µM, the GI50 (SW-620) was 2.4 µM and the LC50 (SW-620) was 32.4 µM. It also gave a TGI (SW-620; read-out: pTGI (converted)) of 10.5 µM, a GI50 (KM12) of 3.16 µM and an LC50 (KM12) of 33.9 µM. The TGI (KM12; read-out: pTGI (converted)) was 11 µM, the GI50 (OVCAR-8) was 3.72 µM and the LC50 (OVCAR-8) was > 100 µM. The TGI (OVCAR-8; read-out: pTGI (converted)) was 30.9 µM.
